ChEMBL document CHEMBL2417423, “Synthesis and antifungal activities of miltefosine analogs” (Bioorg Med Chem Lett, 2013)
Converted amounts (≈) assume the structure as drawn. The source made the active and inactive calls. No cut-off for these calls is given here.

Key:
Aspergillus fumigatus [1] = experiment: Antifungal activity against Aspergillus fumigatus ATCC 90906 at 20 ug/ml after 48 hrs by spectrophotometry; format: functional, organism-based
Nakaseomyces glabratus [2] = experiment: Antifungal activity against Candida glabrata ATCC 90030 after 48 hrs; format: functional; settings: ATCC 90030, 48 h
Outline: (§1)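 MIC is the lowest concentration with no detectable growth. MFC: 5 μL from each clear well moved to agar at 35°C, 48 h for Candida spp. and A. fumigatus, 72 h for C. neoformans; lowest concentration that kills. Values are means of three independent experiments (two for one analog).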

Pichia kudriavzevii [3] = experiment: Antifungal activity against Candida krusei ATCC 6258 at 20 ug/ml after 48 hrs; format: functional, organism-based
Vero = experiment: Cytotoxicity against african green monkey Vero cells after 48 hrs by neutral red; format: cell-based; settings: Chlorocebus sabaeus
Candida albicans [4] = experiment: Antifungal activity against Candida albicans ATCC 90028 at 20 ug/ml after 48 hrs; format: functional, organism-based
[5] = Cytotoxicity against pig LLC-PK11 cells after 48 hrs by neutral red; format: cell-based; settings: Sus scrofa, LLC-PK11, 48 h
Nakaseomyces glabratus [6] = experiment: Antifungal activity against Candida glabrata ATCC 90030 after 48 hrs by spectrophotometry; format: functional; settings: ATCC 90030, 48 h; outline: as §1
HepG2 = experiment: Cytotoxicity against human HepG2 cells after 48 hrs by neutral red; format: cell-based; settings: HepG2, 48 h
Candida albicans [7] = experiment: Antifungal activity against Candida albicans ATCC 90028 at 20 ug/ml after 48 hrs by spectrophotometry; format: functional, organism-based
Cryptococcus neoformans [8] = experiment: Antifungal activity against Cryptococcus neoformans ATCC 90113 at 20 ug/ml after 72 hrs by spectrophotometry; format: functional, organism-based
Pichia kudriavzevii [9] = experiment: Antifungal activity against Candida krusei ATCC 6258 at 20 ug/ml after 48 hrs by spectrophotometry; format: functional, organism-based
Aspergillus fumigatus [10] = experiment: Antifungal activity against Aspergillus fumigatus ATCC 90906 at 20 ug/ml after 48 hrs; format: functional, organism-based
Cryptococcus neoformans [11] = experiment: Antifungal activity against Cryptococcus neoformans ATCC 90113 at 20 ug/ml after 72 hrs; format: functional, organism-based
Cryptococcus neoformans [12] = experiment: Antifungal activity against Cryptococcus neoformans ATCC 90113 after 72 hrs by spectrophotometry; format: functional; settings: ATCC 90113, 72 h; outline: as §1
Candida albicans [13] = experiment: Antifungal activity against Candida albicans ATCC 90028 after 48 hrs; format: functional; settings: ATCC 90028, 48 h; outline: as §1
Aspergillus fumigatus [14] = experiment: Antifungal activity against Aspergillus fumigatus ATCC 90906 after 48 hrs; format: functional; settings: ATCC 90906, 48 h; outline: as §1
Aspergillus fumigatus [15] = experiment: Antifungal activity against Aspergillus fumigatus ATCC 90906 after 48 hrs by spectrophotometry; format: functional; settings: ATCC 90906, 48 h; outline: as §1
Cryptococcus neoformans [16] = experiment: Antifungal activity against Cryptococcus neoformans ATCC 90113 after 72 hrs; format: functional; settings: ATCC 90113, 72 h; outline: as §1
Candida albicans [17] = experiment: Antifungal activity against Candida albicans ATCC 90028 after 48 hrs by spectrophotometry; format: functional; settings: ATCC 90028, 48 h; outline: as §1
Pichia kudriavzevii [18] = experiment: Antifungal activity against Candida krusei ATCC 6258 after 48 hrs; format: functional; settings: ATCC 6258, 48 h; outline: as §1
Pichia kudriavzevii [19] = experiment: Antifungal activity against Candida krusei ATCC 6258 after 48 hrs by spectrophotometry; format: functional; settings: ATCC 6258, 48 h; outline: as §1
Candida albicans [20] = experiment: Antifungal activity against Candida albicans SC5314 infected in CD-1 mouse assessed as host survival at 25 mg/kg, po administered 4, 24, 48, 72, and 96 hrs post inoculation measured up to 12 days relative to control; format: functional, organism-based; design: dose 25 mg/kg
Outline: (§2)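 Male CD1 mice, 6-7 weeks old, five per group, infected by tail-vein injection of 1 × 10^6 C. albicans SC5314 cells. Dosed intraperitoneally or orally at 4, 24, 48, 72 and 96 h post inoculation; PBS-treated controls. Survival followed for 12 days and compared by Log-rank test.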

Candida albicans [21] = experiment: Antifungal activity against Candida albicans SC5314 infected in CD-1 mouse assessed as host survival at 1 mg/kg, ip administered 4, 24, 48, 72, and 96 hrs post inoculation measured up to […] relative to control; format: functional, organism-based; design: dose 1 mg/kg
Candida albicans [22] = experiment: Antifungal activity against Candida albicans SC5314 infected in CD-1 mouse assessed as host survival at 5 mg/kg, po administered 4, 24, 48, 72, and 96 hrs post inoculation measured up to 12 days relative to control; format: functional, organism-based; design: dose 5 mg/kg; outline: as §2
Candida albicans [23] = experiment: Antifungal activity against Candida albicans SC5314 infected in CD-1 mouse assessed as host survival at 5 mg/kg, ip administered 4, 24, 48, 72, and 96 hrs post inoculation measured up to 8 days relative to control; format: functional, organism-based; design: dose 5 mg/kg
Leishmania donovani = experiment: Antileishmanial activity against Leishmania donovani in ip dosed mouse model of leishamniasis; format: functional

Structure (SMILES)	MIC (Nakaseomyces glabratus [6])	MIC (Cryptococcus neoformans [12])	MIC (Aspergillus fumigatus [15])	MIC (Candida albicans [17])	MIC (Pichia kudriavzevii [19])	MFC (Nakaseomyces glabratus [2])	Activity (Pichia kudriavzevii [3])	IC50 (Vero)	Activity (Candida albicans [4])	IC50 [5]	IC50 (HepG2)	Activity (Candida albicans [7])	Activity (Cryptococcus neoformans [8])	Activity (Pichia kudriavzevii [9])	Activity (Cryptococcus neoformans [11])	MFC (Candida albicans [13])	MFC (Aspergillus fumigatus [14])	MFC (Cryptococcus neoformans [16])	MFC (Pichia kudriavzevii [18])	further results
CCCCCCCCCCCCCCCCOP(=O)([O-])OCC[N+](C)(C)Cc1ccccc1	3.3 µg/mL (≈ 6.82 µM)	3.3 µg/mL (≈ 6.82 µM)	2.5 µg/mL (≈ 5.17 µM)	2.5 µg/mL (≈ 5.17 µM)	5 µg/mL (≈ 10.3 µM)	3.3 µg/mL (≈ 6.82 µM)	–	> 25 µg/mL	–	4.8 µg/mL (≈ 9.92 µM)	> 25 µg/mL	–	–	–	–	2.5 µg/mL (≈ 5.17 µM)	2.5 µg/mL (≈ 5.17 µM)	3.3 µg/mL (≈ 6.82 µM)	15 µg/mL (≈ 31 µM)	Activity (Candida albicans [20]): inactive; Activity (Candida albicans [21]): inactive; Activity (Candida albicans [22]): inactive; Activity (Candida albicans [23]): inactive
C[C@@H]1[C@H](O)[C@@H](C)/C=C/C=C/C=C/C=C/C=C/C=C/C=C/[C@H](O[C@@H]2O[C@H](C)[C@@H](O)[C@H](N)[C@@H]2O)C[C@@H]2O[C@](O)(C[C@@H](O)C[C@@H](O)[C@H](O)CC[C@@H](O)C[C@@H](O)CC(=O)O[C@H]1C)C[C@H](O)[C@H]2C(=O)O [AMPHOTERICIN B]	1.3 µg/mL (≈ 1.41 µM)	–	2.5 µg/mL (≈ 2.71 µM)	0.9 µg/mL (≈ 0.974 µM)	1.7 µg/mL (≈ 1.84 µM)	1.5 µg/mL (≈ 1.62 µM)	–	–	–	–	–	–	–	–	–	1 µg/mL (≈ 1.08 µM)	5 µg/mL (≈ 5.41 µM)	–	1.7 µg/mL (≈ 1.84 µM)	–
CCCCCCCCCCCCCCCCOP(=O)([O-])OCC[N+](C)(C)C [MILTEFOSINE]	3.3 µg/mL (≈ 8.1 µM)	2.1 µg/mL (≈ 5.15 µM)	2.9 µg/mL (≈ 7.12 µM)	2.5 µg/mL (≈ 6.13 µM)	2.5 µg/mL (≈ 6.13 µM)	4.2 µg/mL (≈ 10.3 µM)	–	> 25 µg/mL	–	2.7 µg/mL (≈ 6.62 µM)	> 25 µg/mL	–	–	–	–	2.5 µg/mL (≈ 6.13 µM)	9.2 µg/mL (≈ 22.6 µM)	2.1 µg/mL (≈ 5.15 µM)	3.3 µg/mL (≈ 8.1 µM)	ED50 (Leishmania donovani): 7.72 mg/kg; Activity (Candida albicans [23]): inactive
COc1cccc2c1C(=O)c1c(O)c3c(c(O)c1C2=O)C[C@@](O)(C(=O)CO)C[C@@H]3O[C@H]1C[C@H](N)[C@H](O)[C@H](C)O1 [DOXORUBICIN]	–	–	–	–	–	–	–	> 5 µg/mL	–	0.7 µg/mL (≈ 1.29 µM)	0.9 µg/mL (≈ 1.66 µM)	–	–	–	–	–	–	–	–	–
CCCCCCCCCCCCCCCCOP(=O)([O-])OCC[N+](C)(C)Cc1ccc(OC)cc1	2.5 µg/mL (≈ 4.87 µM)	4.2 µg/mL (≈ 8.18 µM)	2.5 µg/mL (≈ 4.87 µM)	4.2 µg/mL (≈ 8.18 µM)	2 µg/mL (≈ 3.89 µM)	3.3 µg/mL (≈ 6.42 µM)	–	> 25 µg/mL	–	1.9 µg/mL (≈ 3.7 µM)	12.9 µg/mL (≈ 25.1 µM)	–	–	–	–	4.2 µg/mL (≈ 8.18 µM)	7.5 µg/mL (≈ 14.6 µM)	4.2 µg/mL (≈ 8.18 µM)	3.3 µg/mL (≈ 6.42 µM)	–

Continued by falling MIC (Nakaseomyces glabratus [6]), values first:

MIC (Nakaseomyces glabratus [6])	MIC (Cryptococcus neoformans [12])	MIC (Aspergillus fumigatus [15])	MIC (Candida albicans [17])	MIC (Pichia kudriavzevii [19])	Structure (SMILES)	MFC (Nakaseomyces glabratus [2])	Activity (Pichia kudriavzevii [3])	IC50 (Vero)	Activity (Candida albicans [4])	IC50 [5]	IC50 (HepG2)	Activity (Candida albicans [7])	Activity (Cryptococcus neoformans [8])	Activity (Pichia kudriavzevii [9])	Activity (Cryptococcus neoformans [11])	MFC (Candida albicans [13])	MFC (Aspergillus fumigatus [14])	MFC (Cryptococcus neoformans [16])	MFC (Pichia kudriavzevii [18])	further results
16.6 µg/mL (≈ 38.3 µM)	–	–	–	–	C=CC[N+](C)(C)CCOP(=O)([O-])OCCCCCCCCCCCCCCCC	16.6 µg/mL (≈ 38.3 µM)	inactive	> 25 µg/mL	inactive	4.1 µg/mL (≈ 9.46 µM)	13.2 µg/mL (≈ 30.4 µM)	inactive	inactive	inactive	inactive	–	–	–	–	Activity (Aspergillus fumigatus [1]): inactive; Activity (Aspergillus fumigatus [10]): inactive
11.2 µg/mL (≈ 21.6 µM)	–	12.5 µg/mL (≈ 24.1 µM)	–	–	CCCCCCCCCCCCCCCCOP(=O)([O-])OCC[N+](C)(C)Cc1ccc(Cl)cc1	11.2 µg/mL (≈ 21.6 µM)	inactive	> 25 µg/mL	inactive	3.2 µg/mL (≈ 6.18 µM)	21 µg/mL (≈ 40.5 µM)	inactive	inactive	inactive	inactive	–	12.5 µg/mL (≈ 24.1 µM)	–	–	–
10.8 µg/mL (≈ 19.2 µM)	–	20 µg/mL (≈ 35.6 µM)	–	–	CCCCCCCCCCCCCCCCOP(=O)([O-])OCC[N+](C)(C)Cc1ccc(Br)cc1	10.8 µg/mL (≈ 19.2 µM)	inactive	> 25 µg/mL	inactive	5.5 µg/mL (≈ 9.78 µM)	21.3 µg/mL (≈ 37.9 µM)	inactive	inactive	inactive	inactive	–	20 µg/mL (≈ 35.6 µM)	–	–	–
8.3 µg/mL (≈ 18.2 µM)	3.3 µg/mL (≈ 7.24 µM)	10 µg/mL (≈ 21.9 µM)	6.7 µg/mL (≈ 14.7 µM)	10 µg/mL (≈ 21.9 µM)	CCCCCCCCCCCCCCOP(=O)([O-])OCC[N+](C)(C)Cc1ccccc1	8.3 µg/mL (≈ 18.2 µM)	–	> 25 µg/mL	–	10.8 µg/mL (≈ 23.7 µM)	> 25 µg/mL	–	–	–	–	8.3 µg/mL (≈ 18.2 µM)	–	3.3 µg/mL (≈ 7.24 µM)	10 µg/mL (≈ 21.9 µM)	–
4.2 µg/mL (≈ 8.21 µM)	–	–	–	–	CCCCCCCCCCCCCCCCCCOP(=O)([O-])OCC[N+](C)(C)Cc1ccccc1	4.2 µg/mL (≈ 8.21 µM)	inactive	> 25 µg/mL	inactive	4.7 µg/mL (≈ 9.18 µM)	13 µg/mL (≈ 25.4 µM)	inactive	inactive	inactive	inactive	–	–	–	–	Activity (Aspergillus fumigatus [1]): inactive; Activity (Aspergillus fumigatus [10]): inactive
2.5 µg/mL (≈ 4.73 µM)	2.5 µg/mL (≈ 4.73 µM)	2.5 µg/mL (≈ 4.73 µM)	2.5 µg/mL (≈ 4.73 µM)	2.5 µg/mL (≈ 4.73 µM)	CCCCCCCCCCCCCCCCOP(=O)([O-])OCC[N+](C)(C)Cc1ccc([N+](=O)[O-])cc1	2.5 µg/mL (≈ 4.73 µM)	–	> 25 µg/mL	–	1.6 µg/mL (≈ 3.03 µM)	11.5 µg/mL (≈ 21.8 µM)	–	–	–	–	2.5 µg/mL (≈ 4.73 µM)	7.5 µg/mL (≈ 14.2 µM)	2.5 µg/mL (≈ 4.73 µM)	3.3 µg/mL (≈ 6.24 µM)	–
2.5 µg/mL (≈ 4.9 µM)	–	2.5 µg/mL (≈ 4.9 µM)	–	3.3 µg/mL (≈ 6.47 µM)	CCCCCCCCCCCCCCCCOP(=O)([O-])OCC[N+](C)(C)C/C=C/c1ccccc1	3.3 µg/mL (≈ 6.47 µM)	–	> 25 µg/mL	inactive	2.1 µg/mL (≈ 4.12 µM)	19.6 µg/mL (≈ 38.5 µM)	inactive	inactive	–	inactive	–	5 µg/mL (≈ 9.81 µM)	–	3.3 µg/mL (≈ 6.47 µM)	–
